Measurements published in publication PMC9323481 (Diabetes, Obesity & Metabolism, 2022).

Key:
Format in all cases: in vivo, human
[1] = test system: patients with type 2 diabetes and CKD; assay: Supine blood pressure and heart rate
Outline: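 Vital signs, blood pressure and 24-h pulse rate were safety endpoints, taken as change from baseline. Randomized double-blind design: once-daily morning s.c. test compound titrated 50 μg (4 days), 100 μg (7 days), 200 μg (7 days), 300 μg (14 days), or placebo for 32 days. ANCOVA with baseline as covariate, as-treated population.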

[2] = test system: patients with type 2 diabetes and CKD; assay: Fasting plasma glucose and HbA1c; details: s.c. once daily, 50-300 μg; for Change in LS mean fasting plasma glucose from baseline to day 32: 32 days
[3] = test system: patients with type 2 diabetes and CKD; assay: Continuous glucose monitoring
Outline: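 Double-blind, placebo-controlled, once-daily s.c. dosing titrated 50→100→200→300 μg over 32 days. Continuous glucose monitoring gave the percentage of time with interstitial glucose in the target range of 70-180 mg/dl (3.9-10 mmol/L) over a 7-day period, at baseline and in the final week of treatment. Change analysed by Wilcoxon rank-sum test, intent-to-treat population.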

Pharmacokinetics = details: repeat daily s.c. administration 50-300 μg; plasma
Outline: (§1)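 Secondary endpoints of a 32-day trial: once-daily morning s.c. dosing titrated through 50 μg for 4 days, 100 μg for 7 days, 200 μg for 7 days and 300 μg for 14 days. Pharmacokinetic parameters and anti-drug antibody titre were summarized with descriptive statistics only.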

[4] = test system: patients with type 2 diabetes and CKD on insulin ≥20 units per day; assay: Total daily insulin dose; details: participants on insulin ≥20 units per day; range –194, 20; placebo 0.0, p = .073
Outline: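 Exploratory endpoint: change in total daily insulin dose from baseline to end of dosing, in participants on ≥20 units/day. Randomization was stratified by insulin dose (≥20 vs <20 units/day). Dosing was once-daily s.c., titrated 50-300 μg over 32 days, against placebo. Analysed by two-sample t-test with unequal variance and Satterthwaite approximation.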

[5] = test system: patients with type 2 diabetes and CKD; assay: Immunogenicity; details: serum anti-drug antibody
Outline: as §1

[6] = test system: patients with type 2 diabetes and CKD; assay: Bodyweight; details: p < .001
Outline: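 Randomized 1:1, double-blind; test compound or placebo given s.c. once daily each morning. Test compound dose titration: 50 μg for 4 days, 100 μg for 7 days, 200 μg for 7 days, then 300 μg for 14 days. Percentage and absolute change in bodyweight from baseline, intent-to-treat population. ANCOVA with treatment as fixed factor and baseline as covariate.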

[7] = test system: patients with type 2 diabetes and CKD; assay: Clinical chemistry and eGFR percent change; details: baseline to day 32
[8] = test system: patients with type 2 diabetes and CKD; assay: Treatment-emergent adverse events
Outline: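 Incidence of adverse events and serious adverse events during 32 days of once-daily s.c. dosing (titrated 50→100→200→300 μg) or placebo. Clinically significant hypoglycaemia was defined as capillary or venous plasma glucose <54 mg/dl (3.0 mmol/L). Safety analyses used the as-treated population with descriptive statistics.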

[9] = test system: patients with type 2 diabetes and CKD; assay: UACR and eGFR
Outline: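 Exploratory endpoints: change from baseline in mean urinary albumin-to-creatinine ratio (UACR) and eGFR. Dosing was randomized, double-blind, once-daily s.c., titrated 50-300 μg over 32 days, against placebo. Change in UACR was analysed by t-test with unequal variance. Continuous endpoints were analysed by ANCOVA with baseline as covariate, intent-to-treat population.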

In the case of cotadutide, the “Increase in LS mean heart rate from baseline to day 32” value ([1]; placebo 3.14, p < .001) is reported as 14.13 beats per minute, the “Increase in LS mean supine diastolic blood pressure from baseline to day 32” value ([1]; placebo 3.40, p = .421) is reported as 0.57 mmHg and the “Increase in LS mean supine systolic blood pressure from baseline to day 32” value ([1]; placebo 8.69, p = .144) is reported as 1.44 mmHg. The “Change in LS mean fasting plasma glucose from baseline to day 32” value ([2]; placebo 0.03) was 1.09 mmol/L, the “Change in LS mean fasting plasma glucose from baseline to day 32” value ([2]; placebo +0.60, p = .089) was “–19.55 mg/dl” and the “Change in LS mean HbA1c from baseline to day 32” value ([2]; placebo +0.01%, p < .001) was “–0.65%”. For the same substance, the “Mean percentage of time within target range over a 7-day period” value (“Mean percentage … over a 7-day period” for short) ([3]; 100 μg dose period, placebo 48.57%) was 75.82%, the “Mean percentage … over a 7-day period” value ([3]; 200 μg dose period, placebo 54.99%) was 78.69% and the “Mean percentage … over a 7-day period” value ([3]; 300 μg dose period, placebo 40.66%) was 78.18%. For the same substance, the “Time in clinically significant hypoglycaemia (glucose <54 mg/dl or <3.0 mmol/L)” value ([3]; CGM, entire dosing period, placebo 0.66%, p = .010) was 2.01%, the “Time in hypoglycaemia (glucose <70 mg/dl or <3.9 mmol/L)” value ([3]; CGM, entire dosing period, placebo 2.73%, p = .061) was 6.07% and the “Time in hyperglycaemia (glucose >180 mg/dl or 10 mmol/L)” value ([3]; CGM, entire dosing period, placebo 37.39%, p = .001) was 10.50%. For the same substance, the “Exposure at Ctrough with dose” value (Pharmacokinetics) was “linear increased exposure”, the “Median absolute change in total daily insulin dose from baseline to day 32” value [4] was “–16.0 units per day” and the “Treatment-boosted ADA response” value [5] was “No participants”. For the same substance, the “LS mean change in absolute bodyweight from baseline to day 33” value ([6]; 90% CI –4.2, –2.62, placebo –0.13 kg) was “–3.41 kg”, the “LS mean percentage change in bodyweight from baseline to day 33” value ([6]; 90% CI –4.55, –2.83, placebo –0.21%) was “–3.69%” and the “Trends or shifts from baseline in serum chemistry” value [7] was “no clinically meaningful trends or shifts”. For the same substance, the “Mild/moderate adverse events, participants” value ([8]; abstract, placebo 35.0%) was 71.4%, the “Treatment-emergent adverse event: Any” value ([8]; n = 21, as-treated, placebo 13 (65.0)) was 20 (95.2) n (%) and the “Treatment-emergent adverse event: Hypoglycaemia” value ([8]; n = 21, clinically significant, capillary or venous plasma glucose <54 mg/dl (3.0 mmol/L), placebo 1 (5.0)) was 3 (14.3) n (%). The “Treatment-emergent adverse event: Decreased appetite” value ([8]; n = 21, placebo 0) was 3 (14.3) n (%), the “Treatment-emergent adverse event: Diarrhoea” value ([8]; n = 21, placebo 0) was 5 (23.8) n (%) and the “Treatment-emergent adverse event: Flatulence” value ([8]; n = 21, placebo 0) was 2 (9.5) n (%). For the same substance, the “Treatment-emergent adverse event: Leading to death (no. patients)” value ([8]; n = 21, placebo 0) was 1 (4.8) n (%), the “Treatment-emergent adverse event: Serious related to cotadutide” value ([8]; n = 21, placebo 0) was 1 (4.8) n (%) and the “Treatment-emergent adverse event: Dizziness” value ([8]; n = 21, placebo 1 (5.0)) was 2 (9.5) n (%). For the same substance, the “Treatment-emergent adverse event: Dyspepsia” value ([8]; n = 21, placebo 1 (5.0)) was 5 (23.8) n (%), the “Treatment-emergent adverse event: Leading to study discontinuation (no. patients)” value ([8]; n = 21, placebo 1 (5.0)) was 2 (9.5) n (%) and the “Treatment-emergent adverse event: Vomiting” value ([8]; n = 21, placebo 1 (5.0)) was 6 (28.6) n (%). The “Treatment-emergent adverse event: Headache” value ([8]; n = 21, placebo 2 (10.0)) was 2 (9.5) n (%), the “Treatment-emergent adverse event: Nasopharyngitis” value ([8]; n = 21, placebo 2 (10.0)) was 3 (14.3) n (%) and the “Treatment-emergent adverse event: Serious (no. patients)” value ([8]; n = 21, placebo 2 (10.0)) was 2 (9.5) n (%). The “Treatment-emergent adverse event: Nausea” value ([8]; n = 21, placebo 4 (20.0)) was 9 (42.9) n (%), the “Treatment-emergent adverse event: Any related to cotadutide” value ([8]; n = 21, placebo 7 (35.0)) was 15 (71.4) n (%) and the “AEs of severe hypoglycaemia” value ([8]; whole study) was “no recorded AEs”. The “LS mean change in eGFR” value ([9]; 90% CI –1.29, 3.62, placebo –1.10, p = .268) was 1.17 ml/min/1.73 m^2 and the “Change in LS mean UACR from baseline to day 33” value ([9]; all participants, placebo 5.43%, not significant) was “–7.65%”.
